Data published in ChEMBL document CHEMBL1155498, “Glycine amides as PPARalpha agonists” (Bioorg Med Chem Lett, 2010).
Converted amounts (≈) assume the structure as drawn. One block for each compound: values may come before it.

How the values were obtained:
[1] = molecular target: T1, Peroxisome proliferator-activated receptor alpha (Homo sapiens, UniProt Q07869); test: Agonist activity at Gal4-fused human PPARalpha; format: functional
T1 sequence (Q07869 whole entry): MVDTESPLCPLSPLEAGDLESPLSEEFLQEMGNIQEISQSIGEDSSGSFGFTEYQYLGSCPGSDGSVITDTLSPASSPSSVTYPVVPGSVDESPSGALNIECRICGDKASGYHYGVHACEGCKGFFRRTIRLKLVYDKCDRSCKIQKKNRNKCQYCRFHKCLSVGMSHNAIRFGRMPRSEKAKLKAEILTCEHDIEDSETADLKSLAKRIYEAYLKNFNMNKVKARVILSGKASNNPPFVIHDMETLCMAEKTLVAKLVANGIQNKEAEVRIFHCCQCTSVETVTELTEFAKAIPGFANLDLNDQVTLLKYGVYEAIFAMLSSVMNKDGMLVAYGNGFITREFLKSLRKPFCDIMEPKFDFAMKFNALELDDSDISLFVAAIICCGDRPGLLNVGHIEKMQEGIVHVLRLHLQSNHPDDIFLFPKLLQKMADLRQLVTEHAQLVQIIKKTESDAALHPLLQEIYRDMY

[2] = molecular target: T2, Peroxisome proliferator-activated receptor gamma (Homo sapiens, UniProt P37231); test: Agonist activity at Gal4-fused human PPARgamma
T2 sequence (P37231 whole entry): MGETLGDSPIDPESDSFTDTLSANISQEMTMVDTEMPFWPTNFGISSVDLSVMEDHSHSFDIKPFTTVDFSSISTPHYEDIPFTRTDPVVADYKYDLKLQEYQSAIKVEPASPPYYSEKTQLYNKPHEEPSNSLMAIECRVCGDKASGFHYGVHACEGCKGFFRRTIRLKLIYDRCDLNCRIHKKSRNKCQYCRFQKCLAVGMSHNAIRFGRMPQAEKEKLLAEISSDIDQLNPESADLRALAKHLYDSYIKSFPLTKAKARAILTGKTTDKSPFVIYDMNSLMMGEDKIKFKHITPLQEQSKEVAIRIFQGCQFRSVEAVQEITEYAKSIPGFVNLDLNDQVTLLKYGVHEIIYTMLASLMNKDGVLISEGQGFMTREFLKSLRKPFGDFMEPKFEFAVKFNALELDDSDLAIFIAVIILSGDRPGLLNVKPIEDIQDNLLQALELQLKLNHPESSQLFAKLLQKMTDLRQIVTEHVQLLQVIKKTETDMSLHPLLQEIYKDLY

[3] = molecular target: T3, Peroxisome proliferator-activated receptor delta (Homo sapiens, UniProt Q03181); test: Agonist activity at Gal4-fused human PPARdelta; format: functional
T3 sequence (Q03181 whole entry): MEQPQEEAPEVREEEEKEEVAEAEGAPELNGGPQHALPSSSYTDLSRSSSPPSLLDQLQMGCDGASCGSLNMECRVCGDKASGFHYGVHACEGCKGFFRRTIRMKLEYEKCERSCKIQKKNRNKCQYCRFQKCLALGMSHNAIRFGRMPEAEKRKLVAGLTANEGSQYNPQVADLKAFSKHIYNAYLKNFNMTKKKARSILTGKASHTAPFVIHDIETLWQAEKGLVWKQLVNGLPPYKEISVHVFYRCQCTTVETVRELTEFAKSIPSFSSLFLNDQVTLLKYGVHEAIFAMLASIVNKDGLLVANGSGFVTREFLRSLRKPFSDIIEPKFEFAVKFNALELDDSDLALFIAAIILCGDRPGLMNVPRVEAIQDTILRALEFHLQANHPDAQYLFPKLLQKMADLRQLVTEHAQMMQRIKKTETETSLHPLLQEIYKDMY

[4] = molecular target: T4, Peroxisome proliferator-activated receptor alpha (Mus musculus, UniProt P23204); test: Agonist activity at Gal4-fused mouse PPARalpha; format: functional
T4 sequence (P23204 whole entry): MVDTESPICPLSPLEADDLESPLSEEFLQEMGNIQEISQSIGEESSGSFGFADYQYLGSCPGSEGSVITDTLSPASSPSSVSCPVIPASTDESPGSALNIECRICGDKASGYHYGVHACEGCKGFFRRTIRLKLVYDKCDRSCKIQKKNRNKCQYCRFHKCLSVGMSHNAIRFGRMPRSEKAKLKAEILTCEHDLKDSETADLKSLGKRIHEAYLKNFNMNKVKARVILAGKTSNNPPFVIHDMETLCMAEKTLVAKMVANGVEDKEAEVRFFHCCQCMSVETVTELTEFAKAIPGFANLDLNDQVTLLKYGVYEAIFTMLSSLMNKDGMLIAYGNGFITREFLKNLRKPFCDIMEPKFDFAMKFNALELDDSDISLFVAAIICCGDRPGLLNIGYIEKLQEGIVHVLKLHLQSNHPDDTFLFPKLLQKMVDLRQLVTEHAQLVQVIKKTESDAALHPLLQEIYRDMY

[5] = molecular target: T5, Peroxisome proliferator-activated receptor gamma (Mus musculus, UniProt P37238); test: Agonist activity at Gal4-fused mouse PPARgamma; format: functional
T5 sequence (P37238 whole entry): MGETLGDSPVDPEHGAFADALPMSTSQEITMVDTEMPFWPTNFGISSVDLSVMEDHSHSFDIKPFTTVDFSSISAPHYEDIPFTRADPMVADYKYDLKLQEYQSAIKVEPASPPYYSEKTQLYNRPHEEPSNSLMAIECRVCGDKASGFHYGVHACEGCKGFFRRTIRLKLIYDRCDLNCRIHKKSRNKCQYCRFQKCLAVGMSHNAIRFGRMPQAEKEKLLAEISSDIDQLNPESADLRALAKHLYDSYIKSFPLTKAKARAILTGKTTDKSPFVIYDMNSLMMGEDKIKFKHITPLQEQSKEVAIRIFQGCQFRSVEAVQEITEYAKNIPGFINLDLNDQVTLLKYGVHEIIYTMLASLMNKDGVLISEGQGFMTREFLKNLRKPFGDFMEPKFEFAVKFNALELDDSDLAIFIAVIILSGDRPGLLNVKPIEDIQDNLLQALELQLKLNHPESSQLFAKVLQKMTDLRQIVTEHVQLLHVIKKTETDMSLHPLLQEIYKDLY

[6] = molecular target: T6, Peroxisome proliferator-activated receptor delta (Mus musculus, UniProt P35396); test: Agonist activity at Gal4-fused mouse PPARdelta; format: functional
T6 sequence (P35396 whole entry): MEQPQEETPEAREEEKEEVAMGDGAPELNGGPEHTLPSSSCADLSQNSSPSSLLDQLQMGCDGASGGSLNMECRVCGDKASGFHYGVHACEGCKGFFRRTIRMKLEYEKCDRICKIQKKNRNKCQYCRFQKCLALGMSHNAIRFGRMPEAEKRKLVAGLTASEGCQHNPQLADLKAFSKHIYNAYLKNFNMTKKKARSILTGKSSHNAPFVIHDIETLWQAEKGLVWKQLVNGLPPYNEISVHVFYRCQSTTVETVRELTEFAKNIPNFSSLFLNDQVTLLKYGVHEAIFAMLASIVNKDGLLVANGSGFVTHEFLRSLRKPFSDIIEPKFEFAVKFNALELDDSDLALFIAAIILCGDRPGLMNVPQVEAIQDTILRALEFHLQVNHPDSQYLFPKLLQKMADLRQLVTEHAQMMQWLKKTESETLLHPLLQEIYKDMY

Albumin = Albumin (Homo sapiens, UniProt P02768); test: Binding affinity to human serum albumin; format: ADME; details: isolated protein
Albumin, sequence (P02768 whole entry): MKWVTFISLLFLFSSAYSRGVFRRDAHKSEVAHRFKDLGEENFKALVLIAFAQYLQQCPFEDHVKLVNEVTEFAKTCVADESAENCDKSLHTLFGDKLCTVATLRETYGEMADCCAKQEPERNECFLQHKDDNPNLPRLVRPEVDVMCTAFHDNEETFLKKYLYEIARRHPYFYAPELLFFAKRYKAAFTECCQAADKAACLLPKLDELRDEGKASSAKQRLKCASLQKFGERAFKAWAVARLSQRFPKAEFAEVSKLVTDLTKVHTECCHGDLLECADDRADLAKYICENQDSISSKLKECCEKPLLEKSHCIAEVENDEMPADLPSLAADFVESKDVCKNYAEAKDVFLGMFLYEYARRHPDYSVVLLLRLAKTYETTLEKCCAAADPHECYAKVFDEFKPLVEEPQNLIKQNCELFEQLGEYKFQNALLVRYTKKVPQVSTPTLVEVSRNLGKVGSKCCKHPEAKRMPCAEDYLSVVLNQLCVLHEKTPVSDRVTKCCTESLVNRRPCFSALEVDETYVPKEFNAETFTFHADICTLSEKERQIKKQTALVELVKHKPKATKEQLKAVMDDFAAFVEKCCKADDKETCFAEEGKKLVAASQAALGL

[7] = Aqueous solubility of the compound; format: physicochemical
[8] = AUC in NMRI mouse at 10 mg/kg, po; format: ADME, organism-based; design: dose 10 mg/kg, route oral; details: plasma
How it was run: (§1)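 Male NMRI mice (n = 3) dosed orally at 10 mg/kg as a suspension in 20% PEG 400 (5 ml/kg). Plasma sampled at 7 time points up to 6 h. Concentrations dose-normalised to 1 mg/kg. Bioavailability taken against an iv arm (3 mg/kg, 20% PEG400, n = 3).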

[9] = Tmax in NMRI mouse at 10 mg/kg, po; format: ADME, organism-based; design: dose 10 mg/kg, route oral; details: in vivo; how it was run: as §1
[10] = Oral bioavailability in NMRI mouse at 10 mg/kg; format: ADME, organism-based; details: in vivo; how it was run: as §1
[11] = Clearance in NMRI mouse at 3 mg/kg, iv; format: ADME, organism-based; design: dose 3 mg/kg, route intravenous; details: in vivo
How it was run: (§2)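 Male NMRI mice (n = 3) given 3 mg/kg iv in 20% PEG400. Plasma concentration–time profile followed over about 6 h. Concentrations dose-normalised to 1 mg/kg.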

[12] = Half life in NMRI mouse at 3 mg/kg, iv; format: ADME, organism-based; design: dose 3 mg/kg, route intravenous; details: in vivo; how it was run: as §2
Mus musculus [13] = test: Reduction in triglyceride level in human ApoA1 transgenic mouse at 0.6 mg/kg, po for 7 days relative to control; format: functional; design: scale not given: the % may be the effect or the level left
How it was run: (§3)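 Male transgenic hAPO-A1 C57BL/6 mice, n = 10 per dose. Dosed orally once daily for 7 d at 0.6, 2 or 6 mg/kg in Solutol HS15 + ethanol + 0.9% brine (1+1+8), 10 ml/kg. Serum triglycerides and total cholesterol measured photometrically against vehicle control. Total cholesterol serves as a surrogate for HDL.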

Mus musculus [14] = test: Reduction in triglyceride level in human ApoA1 transgenic mouse at 2 mg/kg, po for 7 days relative to control; format: functional; design: scale not given: the % may be the effect or the level left; how it was run: as §3
Mus musculus [15] = test: Increase in total cholesterol level in human ApoA1 transgenic mouse at 0.6 mg/kg, po for 7 days (RVb = 29 %); format: functional; how it was run: as §3
Mus musculus [16] = test: Increase in total cholesterol level in human ApoA1 transgenic mouse at 2 mg/kg, po for 7 days (RVb = 29 %); format: functional; how it was run: as §3
Mus musculus [17] = test: Increase in total cholesterol level in human ApoA1 transgenic mouse at 6 mg/kg, po for 7 days (RVb = 29 %); format: functional; how it was run: as §3

Compound: Cc1ccc(NC(=O)CN(Cc2ccc(OC(C)(C)C(=O)O)cc2)Cc2ccco2)c(C)c1
EC50 [1]: 20 nM | EC50 [2]: 800 nM | EC50 [3]: 6000 nM | EC50 [4]: 20 nM | EC50 [5]: 300 nM | EC50 [6]: 2000 nM | Activity (Albumin): 10 µM | solubility [7]: 500 µg/mL (≈ 1110 µM) | AUC [8]: 370 ng·h/mL | Tmax [9]: 0.5 h | bioavailability [10]: 20% | clearance [11]: 89.2 mL/min/kg | half-life [12]: 2 h | Activity (Mus musculus [13]): -3% | Activity (Mus musculus [14]): -20% | Activity (Mus musculus [15]): 58% | Activity (Mus musculus [16]): 74% | Activity (Mus musculus [17]): 91%

EC50 [1]: > 25000 nM
Compound: CCCCCCCN(CC(=O)Nc1ccc(C)cc1C)Cc1ccc(OC(C)(C)C(=O)O)cc1

EC50 [1]: 3000 nM
Compound: COc1cccc(NC(=O)CN(Cc2ccc(OC(C)(C)C(=O)O)cc2)Cc2ccco2)c1

EC50 [1]: 13000 nM
Compound: CC(C)(Oc1ccc(CN(CC(=O)NCc2ccccc2)Cc2ccco2)cc1)C(=O)O

EC50 [1]: 900 nM
Compound: COc1ccc(CN(CC(=O)Nc2ccc(C)cc2C)Cc2ccc(OC(C)(C)C(=O)O)cc2)cc1

EC50 [1]: 700 nM
Compound: Cc1ccc(NC(=O)CN(Cc2ccc(OC(C)(C)C(=O)O)cc2)Cc2cccs2)c(C)c1

EC50 [1]: 1000 nM
Compound: CCCN(CC(=O)Nc1ccc(C)cc1C)Cc1ccc(OC(C)(C)C(=O)O)cc1

EC50 [1]: > 25000 nM
Compound: CC(C)(Oc1ccc(CN(CC(=O)Nc2ccccn2)Cc2ccco2)cc1)C(=O)O

Compound: CCCCCCCN(CCc1ccc(SC(C)(C)C(=O)O)cc1)C(=O)Nc1ccc(F)cc1F [GSK-9578]
EC50 [3]: 2000 nM | EC50 [4]: 10 nM | EC50 [5]: 2500 nM | EC50 [6]: 2000 nM | Activity (Albumin): 1.3 µM | solubility [7]: 100 µg/mL (≈ 203 µM)

EC50 [1]: 1500 nM
Compound: CC(C)(Oc1ccc(CN(CC(=O)Nc2ccc(F)cc2F)Cc2ccco2)cc1)C(=O)O

EC50 [1]: 7000 nM
Compound: CC(C)(Oc1ccc(CN(CC(=O)NCc2ccccc2Cl)Cc2ccco2)cc1)C(=O)O

EC50 [1]: 600 nM
Compound: Cc1ccc(C)c(NC(=O)CN(Cc2ccc(OC(C)(C)C(=O)O)cc2)Cc2ccco2)c1

EC50 [1]: 300 nM
Compound: COc1ccc(OC)c(NC(=O)CN(Cc2ccc(OC(C)(C)C(=O)O)cc2)Cc2ccco2)c1

EC50 [1]: 10000 nM
Compound: CCCCN(CC(=O)Nc1ccc(C)cc1C)Cc1ccc(OC(C)(C)C(=O)O)cc1

EC50 [1]: 1000 nM
Compound: Cc1ccc(NC(=O)CN(Cc2ccccc2)Cc2ccc(OC(C)(C)C(=O)O)cc2)c(C)c1

EC50 [1]: 2000 nM
Compound: Cc1ccccc1NC(=O)CN(Cc1ccc(OC(C)(C)C(=O)O)cc1)Cc1ccco1
